Reference: ChEMBL document CHEMBL2331271, “Stereoselective synthesis of a new class of potent and selective inhibitors of human Δ8,7-sterol isomerase” (Bioorg Med Chem, 2013)
In brackets after ≈: the same amount, converted by molar mass. Activity calls are given as the source filed them. No cut-off for these calls is given here.

Tests used:
[1] = molecular target: 3-beta-hydroxysteroid-Delta(8),Delta(7)-isomerase (Homo sapiens, UniProt Q15125); test: Inhibition of delta8,7-sterol isomerase-mediated cholesterol biosynthesis in human HL60 cells assessed as increase in zymostenol accumulation; format: cell-based; settings: for inhibition: HL-60
Sequence of 3-beta-hydroxysteroid-Delta(8),Delta(7)-isomerase (Q15125 whole entry): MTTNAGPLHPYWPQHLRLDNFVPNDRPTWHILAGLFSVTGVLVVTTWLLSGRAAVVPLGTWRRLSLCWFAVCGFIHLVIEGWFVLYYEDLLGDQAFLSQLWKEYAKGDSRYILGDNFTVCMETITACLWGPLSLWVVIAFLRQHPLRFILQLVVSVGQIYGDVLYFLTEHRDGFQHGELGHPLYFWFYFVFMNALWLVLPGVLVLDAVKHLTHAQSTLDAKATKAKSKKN
Procedure, shortened: (§1)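 HL-60 cells (10^6) incubated 24 h at 37 °C, 5% CO2 in lipid-free medium with 1% LPDS, with compound in ethanol at final 1 or 50 µM. Cells were then saponified in 1 M NaOH at 70 °C for 60 min, extracted into TBME with cholestane internal standard, and silylated with TSIM. The sterol pattern was read by GC-MS full scan, with sterols identified by retention time and MS against authentic samples.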

Yarrowia lipolytica = test: Antifungal activity against Yarrowia lipolytica assessed as inhibition of fungal growth; format: functional
Procedure, shortened: (§2)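 MIC by DIN 58940-84 broth dilution, strains kept in log phase at 28 °C in yeast extract/peptone/glucose medium, 0.5 McFarland standard. Compounds in ethanol stock 0.8 mg/mL, tested at 50, 25 and 12.5 µg/mL in duplicate wells. Controls: sterility, ethanol-only, clotrimazole 0.5 µg/mL, ketoconazole series. MIC = lowest concentration giving visibly complete growth inhibition.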

Saccharomyces cerevisiae = test: Antifungal activity against Saccharomyces cerevisiae assessed as inhibition of fungal growth; format: functional; procedure, shortened: as §2
Nakaseomyces glabratus = test: Antifungal activity against Candida glabrata assessed as inhibition of fungal growth; format: functional; procedure, shortened: as §2
HL-60 = test: Cytotoxicity against human HL60 cells by MTT assay; format: cell-based
Procedure, shortened: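 Human leukemia HL-60 cells, kept in RPMI 1640 with 10% FBS without antibiotics at 37 °C, 5% CO2. Cytotoxicity by standard Mosmann MTT test. IC50 from dose-response curves run in triplicate, reported with 95% confidence interval and R2.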

[2] = molecular target: 3-beta-hydroxysteroid-Delta(8),Delta(7)-isomerase/Delta(24)-sterol reductase (Homo sapiens) (UniProt Q15125+Q15392); test: Inhibition of Delta(8)-Delta(7) sterol isomerase/Delta(24)-sterol reductase-mediated cholesterol biosynthesis in human HL60 cells assessed as increase in zymostenol and zymosterol accumulation; format: cell-based; settings: HL-60; procedure, shortened: as §1
Sequence of 3-beta-hydroxysteroid-Delta(8),Delta(7)-isomerase/Delta(24)-sterol reductase (Homo sapiens) (Q15125 whole entry, looked up): as the sequence (Q15125 whole entry) above
Sequence of 3-beta-hydroxysteroid-Delta(8),Delta(7)-isomerase/Delta(24)-sterol reductase (Homo sapiens) (Q15392 whole entry, looked up): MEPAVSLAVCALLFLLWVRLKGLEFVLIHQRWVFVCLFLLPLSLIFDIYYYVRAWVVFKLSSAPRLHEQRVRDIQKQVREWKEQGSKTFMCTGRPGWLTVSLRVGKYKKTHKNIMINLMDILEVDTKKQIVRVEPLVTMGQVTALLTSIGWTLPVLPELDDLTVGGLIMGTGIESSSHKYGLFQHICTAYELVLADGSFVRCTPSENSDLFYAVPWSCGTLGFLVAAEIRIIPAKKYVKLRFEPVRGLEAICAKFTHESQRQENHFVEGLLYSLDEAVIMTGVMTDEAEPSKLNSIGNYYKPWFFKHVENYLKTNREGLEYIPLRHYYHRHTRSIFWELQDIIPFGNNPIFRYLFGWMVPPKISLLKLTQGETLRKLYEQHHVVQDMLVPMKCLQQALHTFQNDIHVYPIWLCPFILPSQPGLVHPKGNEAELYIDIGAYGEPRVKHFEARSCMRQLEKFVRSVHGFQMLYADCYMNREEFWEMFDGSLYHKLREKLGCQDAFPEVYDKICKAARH

[3] = Selectivity index, ratio of cytotoxic IC50 against human HL60 cells to IC50 for delta8,7-sterol isomerase-mediated cholesterol biosynthesis in human HL60 cells; format: functional, HL-60
Procedure, shortened: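 Cytotoxicity IC50 from the HL-60 MTT test, in triplicate. Cholesterol biosynthesis IC50 came from HL-60 cells given graded inhibitor concentrations for 24 h in lipid-free medium with 1% LPDS plus 2-13C-acetate at final 62.5 µg/mL. Labelled cholesterol was measured by GC-MS (ions 372–379, 462–469), normalised to Bradford protein, and % inhibition fitted sigmoidally with bottom 0, in triplicate.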

| SMILES | inhibition [1] | MIC (Yarrowia lipolytica) [µg/mL] | MIC (Saccharomyces cerevisiae) [µg/mL] | MIC (Nakaseomyces glabratus) [µg/mL] | IC50 [1] [µM] | IC50 (HL-60) [µM] | inhibition [2] | Ratio IC50 [3] |
| --- | --- | --- | --- | --- | --- | --- | --- | --- |
| CC(C)CCC[C@@H](C)[C@H]1CC[C@@]2(C)C(=O)[C@@H](N3C(C)COCC3C)CC[C@]12C (stereo not given in full) | inactive | 25 (≈ 63.8 µM) | 25 (≈ 63.8 µM) | 25 (≈ 63.8 µM) | – | – | – | – |
| CC(C)CCC[C@@H](C)[C@H]1CC[C@@]2(C)[C@H](O)[C@@H](NCc3ccccc3)CC[C@]12C | inactive | 25 (≈ 64.8 µM) | 25 (≈ 64.8 µM) | 25 (≈ 64.8 µM) | – | – | – | – |
| CC(C)CCC[C@@H](C)[C@H]1CC[C@@]2(C)[C@@H](O)[C@@H](N(Cc3ccccc3)Cc3ccccc3)CC[C@]12C | – | 25 (≈ 52.5 µM) | 25 (≈ 52.5 µM) | 25 (≈ 52.5 µM) | > 1 | 27 | – | – |
| C=CCCCN[C@H]1CC[C@]2(C)[C@@H]([C@H](C)CCCC(C)C)CC[C@@]2(C)[C@H]1O | – | 25 (≈ 68.8 µM) | 25 (≈ 68.8 µM) | 25 (≈ 68.8 µM) | 0.058 | 15 | – | – |
| Clc1ccccc1C(c1ccccc1)(c1ccccc1)n1ccnc1 [CLOTRIMAZOLE] | – | 1 (≈ 2.9 µM) | 0.5 (≈ 1.45 µM) | 2.5 (≈ 7.25 µM) | – | – | – | – |
| C=CCCCN[C@H]1CC[C@]2(C)[C@@H]([C@H](C)CCCC(C)C)CC[C@@]2(C)[C@@H]1O | inactive | 25 (≈ 68.8 µM) | 25 (≈ 68.8 µM) | 25 (≈ 68.8 µM) | – | – | – | – |
| CC(C)CCC[C@@H](C)[C@H]1CC[C@@]2(C)C(=O)[C@@H](N3CCN(C)CC3)CC[C@]12C | inactive | 25 (≈ 66.4 µM) | 25 (≈ 66.4 µM) | 25 (≈ 66.4 µM) | – | – | – | – |
| C=CCCCN(Cc1ccccc1)[C@H]1CC[C@]2(C)[C@@H]([C@H](C)CCCC(C)C)CC[C@@]2(C)[C@H]1O | – | 25 (≈ 55.1 µM) | 25 (≈ 55.1 µM) | 25 (≈ 55.1 µM) | 0.082 | 17 | – | – |
| Cc1cccc(N[C@H]2CC[C@]3(C)[C@@H]([C@H](C)CCCC(C)C)CC[C@@]3(C)[C@H]2O)c1C (mixture of isomers) | – | 25 | 25 | 25 | – | – | – | – |
| CC/C(=C(\c1ccccc1)c1ccc(OCCN(C)C)cc1)c1ccccc1 | – | – | – | – | – | – | Active | – |
| CCN[C@H]1CC[C@]2(C)[C@@H]([C@H](C)CCCC(C)C)CC[C@@]2(C)[C@H]1O | – | 25 (≈ 77.3 µM) | 25 (≈ 77.3 µM) | 25 (≈ 77.3 µM) | – | – | – | – |
| CC(C)CCC[C@@H](C)[C@H]1CC[C@@]2(C)C(=O)[C@@H](N(C)C)CC[C@]12C | inactive | 25 (≈ 77.7 µM) | 25 (≈ 77.7 µM) | 25 (≈ 77.7 µM) | – | – | – | – |
| CC(C)CCC[C@@H](C)[C@H]1CC[C@@]2(C)[C@@H](O)[C@@H](NCc3ccoc3)CC[C@]12C | – | 25 (≈ 66.6 µM) | 25 (≈ 66.6 µM) | 25 (≈ 66.6 µM) | – | – | – | – |
| Cc1cccc(N[C@H]2CC[C@]3(C)[C@@H]([C@H](C)CCCC(C)C)CC[C@@]3(C)C2=O)c1C | inactive | 25 (≈ 62.9 µM) | 25 (≈ 62.9 µM) | 25 (≈ 62.9 µM) | – | – | – | – |
| CC(C)CCC[C@@H](C)[C@H]1CC[C@@]2(C)[C@@H](O)[C@@H](NCc3ccc(I)o3)CC[C@]12C | – | 25 (≈ 49.9 µM) | 25 (≈ 49.9 µM) | 25 (≈ 49.9 µM) | – | – | – | – |
| CC(C)CCC[C@@H](C)[C@H]1CC[C@@]2(C)[C@H](O)[C@@H](NCc3ccc(Cl)cc3Cl)CC[C@]12C | inactive | 25 (≈ 55 µM) | 25 (≈ 55 µM) | 25 (≈ 55 µM) | – | – | – | – |
| CC(C)CCC[C@@H](C)[C@H]1CC[C@@]2(C)[C@@H](O)[C@@H](N)CC[C@]12C | – | 25 (≈ 84.6 µM) | 25 (≈ 84.6 µM) | 25 (≈ 84.6 µM) | 0.581 | 11 | – | – |

| SMILES | inhibition [1] | MIC (Yarrowia lipolytica) [µg/mL] | MIC (Saccharomyces cerevisiae) [µg/mL] | MIC (Nakaseomyces glabratus) [µg/mL] | IC50 [1] [µM] | IC50 (HL-60) [µM] | inhibition [2] | Ratio IC50 [3] |
| --- | --- | --- | --- | --- | --- | --- | --- | --- |
| CC(C)CCC[C@@H](C)[C@H]1CC[C@@]2(C)C(=O)[C@@H](NCc3cccnc3)CC[C@]12C | inactive | 25 (≈ 65 µM) | 25 (≈ 65 µM) | 25 (≈ 65 µM) | – | – | – | – |
| CC(C)CCC[C@@H](C)[C@H]1CC[C@@]2(C)[C@@H](O)[C@@H](NCc3ccccc3)CC[C@]12C | – | 25 (≈ 64.8 µM) | 25 (≈ 64.8 µM) | 25 (≈ 64.8 µM) | 0.015 | 8 | – | – |
| CC(C)CCC[C@@H](C)[C@H]1CC[C@@]2(C)[C@@H](O)[C@@H](NCc3cccc(Cl)c3Cl)CC[C@]12C | – | 25 (≈ 55 µM) | 25 (≈ 55 µM) | 25 (≈ 55 µM) | – | – | – | – |
| COc1ccc(CN[C@H]2CC[C@]3(C)[C@@H]([C@H](C)CCCC(C)C)CC[C@@]3(C)[C@H]2O)cc1 | – | 25 (≈ 60.1 µM) | 25 (≈ 60.1 µM) | 25 (≈ 60.1 µM) | – | – | – | – |
| CC(C)CCC[C@@H](C)[C@H]1CC[C@@]2(C)[C@H](O)[C@@H](NCc3ccc(I)o3)CC[C@]12C | inactive | 25 (≈ 49.9 µM) | 25 (≈ 49.9 µM) | 25 (≈ 49.9 µM) | – | – | – | – |
| CC(C)CCC[C@@H](C)[C@H]1CC[C@@]2(C)[C@@H](O)[C@@H](N(C)Cc3ccccc3)CC[C@]12C | – | 25 (≈ 62.6 µM) | 25 (≈ 62.6 µM) | 25 (≈ 62.6 µM) | 0.011 | 7 | – | 636 |
| CC(C)CCC[C@@H](C)[C@H]1CC[C@@]2(C)[C@H](O)[C@@H](NCc3cccc(Cl)c3Cl)CC[C@]12C | inactive | 25 (≈ 55 µM) | 25 (≈ 55 µM) | 25 (≈ 55 µM) | – | – | – | – |
| COc1ccc(CN[C@H]2CC[C@]3(C)[C@@H]([C@H](C)CCCC(C)C)CC[C@@]3(C)[C@H]2O)c(OC)c1 | – | 25 (≈ 56.1 µM) | 25 (≈ 56.1 µM) | 25 (≈ 56.1 µM) | – | – | – | – |
| CC(C)CCC[C@@H](C)[C@H]1CC[C@@]2(C)[C@H](O)[C@@H](NCc3ccoc3)CC[C@]12C | inactive | 25 (≈ 66.6 µM) | 25 (≈ 66.6 µM) | 25 (≈ 66.6 µM) | – | – | – | – |
| CC(C)CCC[C@@H](C)[C@H]1CC[C@@]2(C)[C@H](O)[C@@H](NCc3cccc(Cl)c3)CC[C@]12C | inactive | 25 (≈ 59.5 µM) | 25 (≈ 59.5 µM) | 25 (≈ 59.5 µM) | – | – | – | – |
| CC(C)CCC[C@@H](C)[C@H]1CC[C@@]2(C)[C@@H](O)[C@@H](N3CCN(C)CC3)CC[C@]12C | – | 25 (≈ 66 µM) | 25 (≈ 66 µM) | 25 (≈ 66 µM) | – | – | – | – |
| CC(C)CCC[C@@H](C)[C@H]1CC[C@@]2(C)[C@@H](O)[C@@H](NCc3cccnc3)CC[C@]12C | – | 25 (≈ 64.7 µM) | 25 (≈ 64.7 µM) | 25 (≈ 64.7 µM) | – | – | – | – |
| CC(C)CCC[C@@H](C)[C@H]1CC[C@@]2(C)[C@@H](O)[C@@H](N(C)C)CC[C@]12C | – | 25 (≈ 77.3 µM) | 25 (≈ 77.3 µM) | 25 (≈ 77.3 µM) | 0.576 | 17 | – | – |
| CC(C)CCC[C@@H](C)[C@H]1CC[C@@]2(C)[C@@H](O)[C@@H](NCc3ccc(Cl)cc3Cl)CC[C@]12C | – | 25 (≈ 55 µM) | 25 (≈ 55 µM) | 25 (≈ 55 µM) | – | – | – | – |
| C=CCCCN(C)[C@H]1CC[C@]2(C)[C@@H]([C@H](C)CCCC(C)C)CC[C@@]2(C)[C@H]1O | – | 25 (≈ 66.2 µM) | 25 (≈ 66.2 µM) | 25 (≈ 66.2 µM) | 0.018 | 7 | – | 390 |
| CC(C)CCC[C@@H](C)[C@H]1CC[C@@]2(C)[C@@H](O)[C@@H](N3CC(C)OC(C)C3)CC[C@]12C (mixture of isomers) | – | 25 | 25 | 25 | – | – | – | – |
| CC(C)CCC[C@@H](C)[C@H]1CC[C@@]2(C)[C@@H](O)[C@@H](NCc3cccc(Cl)c3)CC[C@]12C | – | 25 (≈ 59.5 µM) | 25 (≈ 59.5 µM) | 25 (≈ 59.5 µM) | – | – | – | – |
